Results reported in ChEMBL document CHEMBL3272127, “Synthesis and kinetic evaluation of S- and N-substituted cysteinylglycines as inhibitors of glyoxalase I” (J Med Chem, 1977).
Activity calls are given as the source filed them. No cut-off for these calls is given here. Square brackets hold non-standard residues; d marks the D form. Peptide text beside a SMILES is read from it. * marks the point of attachment. Bn = c1ccc(C*)cc1; GABA = NCCCC(=O)O; βAla = NCCC(=O)O

Columns and labels:
[1] = Noncompetitive inhibition of yeast glyoxalase 1 assessed as inhibition of product formation by double reciprocal plot method; design: species or system Saccharomyces cerevisiae
In short: (§1)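 Yeast glyoxalase I, diluted to 20 µg/ml in 30% glycerin with 0.1% BSA. Assays ran at 30 °C in 0.05 M phosphate buffer, pH 6.6. Methylglyoxal, reduced glutathione, inhibitor and buffer were preincubated 3 min to form the hemimercaptal, then enzyme was added. Product formation was followed at 240 nm.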

Saccharomyces cerevisiae [2] = assay: Synergistic binding affinity to active site of yeast glyoxalase 1 using hemimercaptal as substrate at 0.1 to 0.3 mM in presence of free glutathione
In short: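 Yonetani–Thorell analysis with yeast glyoxalase I at 30 °C, pH 6.6 phosphate, read at 240 nm. Reciprocal velocity was plotted against inhibitor concentration at fixed hemimercaptal substrate and fixed free glutathione levels of 0.1, 2.0 or 5.0 mM.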

[3] = Binding affinity to yeast glyoxalase 1 assessed as inhibition of product formation by double reciprocal plot method; design: species or system Saccharomyces cerevisiae; in short: as §1
Saccharomyces cerevisiae [4] = assay: Competitive inhibition of yeast glyoxalase 1 assessed as inhibition of product formation by double reciprocal plot method; in short: as §1
Saccharomyces cerevisiae [5] = assay: Activity of yeast glyoxalase 1; in short: as §1
Mus musculus = species on record: Mus musculus; assay: Activity of mouse liver glyoxalase
[6] = Ratio of Km for yeast glyoxalase 1 to Km for mouse liver glyoxalase
Saccharomyces cerevisiae [7] = assay: Binding affinity to active site of yeast glyoxalase 1 using hemimercaptal as substrate at 0.005 to 0.015 mM in presence of free glutathione

Compound	Ki ([1]; read-out: Ki) [µM]	further results
O=C(O)CCCC(=O)N[C@@H](CSCc1ccccc1)C(=O)NCC(=O)O	3000	–
N[C@@H](CSCc1ccccc1)C(=O)NCC(=O)O	–	Ki [1]: Not Active
NCCC(=O)N[C@@H](CSCc1ccccc1)C(=O)NCC(=O)O (H-[βAla]-Cys(Bn)-Gly-OH)	5300	–
NCCCC(=O)N[C@@H](CSCc1ccccc1)C(=O)NCC(=O)O (H-[GABA]-Cys(Bn)-Gly-OH)	4100	–
O=C(O)CCC(=O)N[C@@H](CSCc1ccccc1)C(=O)NCC(=O)O	4500	–
CC(=O)C(O)SC[C@H](NC(=O)CC[C@H](N)C(=O)O)C(=O)NCC(=O)O (stereo partly drawn)	–	Kd [3]: 3100 µM; inhibition (Saccharomyces cerevisiae [4]): Active; Km (Saccharomyces cerevisiae [5]): 500 µM; Km (Mus musculus): 57 µM; Ratio [6]: 10
N[C@@H](CCC(=O)N[C@@H](CSCc1ccc(Br)cc1)C(=O)NCC(=O)O)C(=O)O	–	inhibition (Saccharomyces cerevisiae [4]): Active; Activity (Saccharomyces cerevisiae [7]): Active

Continued by falling Ki ([1]; read-out: Ki), values first:

Ki ([1]; read-out: Ki) [µM]	Compound	further results
1500	NCCC(=O)N[C@@H](CSCc1ccc(Br)cc1)C(=O)NCC(=O)O	–
1200	NCCCC(=O)N[C@@H](CSCc1ccc(Br)cc1)C(=O)NCC(=O)O	–
580	N[C@@H](CSCc1ccc(Br)cc1)C(=O)NCC(=O)O	–
400	O=C(O)CCC(=O)N[C@@H](CSCc1ccc(Br)cc1)C(=O)NCC(=O)O	–
320	O=C(O)CCCC(=O)N[C@@H](CSCc1ccc(Br)cc1)C(=O)NCC(=O)O	Activity (Saccharomyces cerevisiae [2]): Active
